The source made the active and inactive calls. Unless noted, no cut-off for these calls is given here.
How the values were obtained:
[1] = biological target: T1, tRNA (guanine-N(1)-)-methyltransferase (Pseudomonas aeruginosa (strain ATCC 15692 / DSM 22644 / CIP 104116 / JCM14847 / LMG 12228 / 1C / PRS 101 / PAO1)) (UniProt Q9HXQ1); experiment: Binding affinity to Pseudomonas aeruginosa tRNA (guanine(37)-N1)-methyltransferase (Leu5 to Asp25 residues) expressed in Escherichia coli BL21 (DE3) Rosetta T1R cells assessed as thermal stabilization of protein by measuring change in melting temperature at 0.1 mM by SYPRO orange based thermal shift assay
T1 sequence (whole entry): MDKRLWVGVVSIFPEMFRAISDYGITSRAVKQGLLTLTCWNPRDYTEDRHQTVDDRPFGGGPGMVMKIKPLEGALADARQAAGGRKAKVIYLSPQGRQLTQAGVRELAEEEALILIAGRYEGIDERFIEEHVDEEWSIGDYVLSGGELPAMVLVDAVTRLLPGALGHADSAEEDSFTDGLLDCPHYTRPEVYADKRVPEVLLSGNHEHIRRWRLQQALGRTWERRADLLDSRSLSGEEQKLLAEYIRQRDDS
Summary of the method: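 Thermal shift: 4 μM TrmD with 5× SYPRO Orange and ligand in 50 mM Tris-HCl pH 8, 150 mM NaCl, 1 mM MgCl2, 1 mM DTT, 0.05% Tween-20. Buffer-only control. Heated from 25 to 95 °C in a real-time PCR instrument, and Tm taken as the unfolding midpoint. Ligand levels: SAH 2 mM, inhibitors 0.1 mM.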

[2] = biological target: T2, tRNA (guanine-N(1)-)-methyltransferase (Pseudomonas aeruginosa (strain ATCC 15692 / DSM 22644 / CIP 104116 / JCM14847 / LMG 12228 / 1C / PRS 101 / PAO1), UniProt Q9HXQ1); experiment: Inhibition of Pseudomonas aeruginosa tRNA (guanine(37)-N1)-methyltransferase (Leu5 to Asp25 residues) expressed in Escherichia coli BL21 (DE3) Rosetta T1R cells assessed as reduction in S-adenosyl-L-homocysteine production preincubated for 15 mins followed by 1.5 uM of tRNALeu(CAG) substrate and SAM addition and measured after 45 mins by MTase-Glo assay
T2 sequence (Q9HXQ1 whole entry): T1 sequence (whole entry)
Summary of the method: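 MTase-Glo luminescence assay. 8 nM TrmD preincubated 15 min at ambient temperature with serially diluted inhibitor (0–500 μM) in 50 mM Tris-HCl pH 8.0, 80 mM NaCl, 1 mM MgCl2, 0.5 mM DTT, 0.01% Triton X-100. Reaction with 2 μM SAM and tRNALeu(CAG), 45 min at 37 °C. Detection 30 min in the dark, SAH read against a standard curve. IC50 by nonlinear regression. Two independent experiments in duplicate.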

Enterococcus faecalis [3] = experiment: Antibacterial activity against Enterococcus faecalis ATCC 51299 at 100 uM incubated for 24 hrs; type: functional, organism-based
Summary of the method: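 Single-concentration screen in brain heart infusion broth. Log-phase cells at ~5×10^5 cells/mL were grown with 100 μM compound for 24 h at 37 °C. Growth was read as OD600 and expressed as a percentage of untreated wells. DMSO and blank controls were included.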

[4] = test system: Mycobacterium tuberculosis; experiment: Antibacterial activity against Mycobacterium tuberculosis ATCC 27294 at 100 uM incubated for 7 days; type: functional, organism-based
Staphylococcus aureus [5] = experiment: Antibacterial activity against methicillin-resistant Staphylococcus aureus ATCC 43300 at 100 uM incubated for 24 hrs; type: functional, organism-based
Summary of the method: (§1)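 Single-concentration growth screen: 100 μM test compound with log-phase bacteria at about 5×10^5 cells/mL. Incubation 24 h at 37 °C. Growth read by OD600 and given as percent of untreated control. MRSA was grown in cation-adjusted Mueller–Hinton broth. M. smegmatis was grown in complete Middlebrook 7H9. Ampicillin and kanamycin served as positive controls.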

[6] = test system: Mycolicibacterium smegmatis; experiment: Antibacterial activity against Mycolicibacterium smegmatis MC2 155 at 100 uM incubated for 24 hrs; type: functional, organism-based; summary of the method: as §1
Streptococcus pneumoniae [7] = experiment: Antibacterial activity against Streptococcus pneumoniae ATCC 49619 at 100 uM incubated for 24 hrs; type: functional, organism-based
Summary of the method: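 Single 100 μM screen in MH medium with 3% defibrinated sheep blood at 37 °C under 5% CO2, ~5×10^5 cells/mL, 24 h.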

Erythrocyte = experiment: Hemolytic activity in human RBC at 100 uM measured after 1 hr; type: ADME, cell-based
Summary of the method: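 Fresh human RBCs were PBS-washed and resuspended to OD600 24, then mixed 1:1 by volume with compound serially diluted in PBS. Incubated 1 h at 37 °C without shaking and centrifuged at 1000g for 15 min. Triton X-100 served as positive control. Run in triplicate.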

Klebsiella pneumoniae = experiment: Antibacterial activity against Klebsiella pneumoniae ATCC 13883 incubated for 24 hrs by serial broth microdilution method; type: functional, organism-based
Summary of the method: (§2)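 Log-phase cultures from four colonies grown overnight at 37 °C, inoculated at ~5×10^5 cells/mL in cation-adjusted Mueller–Hinton broth with serially diluted compound. Grown 24 h at 37 °C, then OD600 read. MIC50/MIC90 are the concentrations giving 50%/90% growth inhibition relative to drug-free controls. Two independent experiments in duplicate.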

Streptococcus pneumoniae [8] = experiment: Antibacterial activity against Streptococcus pneumoniae ATCC 49619 incubated for 24 hrs by serial broth microdilution method; type: functional
Summary of the method: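 Cultured in MH medium plus 3% defibrinated sheep blood at 37 °C, 5% CO2. Log-phase inoculum ~5×10^5 cells/mL was exposed to serial compound dilutions for 24 h. MIC50/MIC90 are relative to drug-free controls. Two independent experiments in duplicate.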

Enterococcus faecalis [9] = experiment: Antibacterial activity against Enterococcus faecalis ATCC 51299 incubated for 24 hrs by serial broth microdilution method; type: functional, organism-based
Summary of the method: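 Broth microdilution in brain heart infusion broth, ~5×10^5 cells/mL log-phase inoculum, serial compound dilutions, 24 h at 37 °C, OD600 read-out. MIC50/MIC90 are the concentrations giving 50%/90% growth inhibition relative to drug-free controls. Two independent experiments in duplicate.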

Acinetobacter baumannii = experiment: Antibacterial activity against Acinetobacter baumannii ATCC 17961 incubated for 24 hrs by serial broth microdilution method; type: functional; summary of the method: as §2
Staphylococcus aureus [10] = experiment: Antibacterial activity against methicillin-resistant Staphylococcus aureus ATCC 43300 incubated for 24 hrs by serial broth microdilution method; type: functional
Summary of the method: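 Growth read by OD600. MRSA in cation-adjusted Mueller–Hinton broth, M. smegmatis in complete 7H9. MIC50 and MIC90 are 50% and 90% growth inhibition versus drug-free controls. Two independent experiments, each in duplicate.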

Escherichia coli = experiment: Antibacterial activity against Escherichia coli BW25113 incubated for 24 hrs by serial broth microdilution method; type: functional, organism-based; summary of the method: as §2
Pseudomonas aeruginosa = experiment: Antibacterial activity against Pseudomonas aeruginosa PA14 incubated for 24 hrs by serial broth microdilution method; type: functional, organism-based; summary of the method: as §2
Salmonella enteritidis = experiment: Antibacterial activity against Salmonella enteritidis ATCC 13076 incubated for 24 hrs by serial broth microdilution method; type: functional; conditions: Salmonella enterica subsp. enterica serovar Enteritidis; summary of the method: as §2

CCCCCCCCNCc1ccc(CNC(=O)c2csc3ncnc(OCc4ccc(N=[N+]=[N-])cc4)c23)cc1
ΔTm [1]: 1 to 2 °C
IC50 [2]: 1800 nM

CCN(CC)Cc1ccc(CNC(=O)c2csc3nc[nH]c(=O)c23)cc1
Activity (Enterococcus faecalis [3]): inactive
Activity [4]: inactive
Activity (Staphylococcus aureus [5]): inactive
Activity [6]: inactive
Activity (Streptococcus pneumoniae [7]): inactive
Activity (Erythrocyte): Non-Toxic
IC50 [2]: 730 nM

Cl.NCCOCCOCCNCc1ccc(CNC(=O)c2csc3nc[nH]c(=O)c23)cc1
Activity (Enterococcus faecalis [3]): inactive
Activity [4]: inactive
Activity (Klebsiella pneumoniae): inactive
Activity (Streptococcus pneumoniae [8]): inactive
Activity (Enterococcus faecalis [9]): inactive
Activity (Staphylococcus aureus [5]): inactive
Activity [6]: inactive
Activity (Acinetobacter baumannii): inactive
Activity (Streptococcus pneumoniae [7]): inactive
Activity (Erythrocyte): Non-Toxic
IC50 [2]: 450 nM
Activity (Staphylococcus aureus [10]): inactive
Activity (Escherichia coli): inactive
Activity (Pseudomonas aeruginosa): inactive
Activity (Salmonella enteritidis): inactive

CCCCCNCc1ccc(CNC(=O)c2csc3nc[nH]c(=O)c23)cc1
Activity (Enterococcus faecalis [3]): inactive
Activity [4]: inactive
Activity (Staphylococcus aureus [5]): inactive
Activity [6]: inactive
Activity (Streptococcus pneumoniae [7]): inactive
Activity (Erythrocyte): Non-Toxic
IC50 [2]: 85 nM

CCOCCOCCNCc1ccc(CNC(=O)c2csc3nc[nH]c(=O)c23)cc1
Activity (Enterococcus faecalis [3]): inactive
Activity [4]: inactive
Activity (Staphylococcus aureus [5]): inactive
Activity [6]: inactive
Activity (Streptococcus pneumoniae [7]): inactive
IC50 [2]: 210 nM

O=C(NCc1ccc(CNC(=O)c2cc(=O)c(O)cn2O)cc1)c1csc2nc[nH]c(=O)c12
Activity (Enterococcus faecalis [3]): inactive
Activity [4]: inactive
Activity (Klebsiella pneumoniae): inactive
Activity (Streptococcus pneumoniae [8]): inactive
Activity (Enterococcus faecalis [9]): inactive
Activity (Staphylococcus aureus [5]): inactive
Activity [6]: inactive
Activity (Acinetobacter baumannii): inactive
Activity (Streptococcus pneumoniae [7]): inactive
Activity (Erythrocyte): Non-Toxic
IC50 [2]: 700 nM
Activity (Staphylococcus aureus [10]): inactive
Activity (Escherichia coli): inactive
Activity (Pseudomonas aeruginosa): inactive
Activity (Salmonella enteritidis): inactive

O=C(NCc1ccc(CNCCOCCO)cc1)c1csc2nc[nH]c(=O)c12
Activity (Enterococcus faecalis [3]): inactive
Activity [4]: inactive
Activity (Staphylococcus aureus [5]): inactive
Activity [6]: inactive
Activity (Streptococcus pneumoniae [7]): inactive
Activity (Erythrocyte): Non-Toxic
IC50 [2]: 110 nM

O=C(NCc1ccc(CN2CCCCC2)cc1)c1csc2nc[nH]c(=O)c12
Activity (Enterococcus faecalis [3]): inactive
Activity [4]: inactive
Activity (Staphylococcus aureus [5]): inactive
Activity [6]: inactive
Activity (Streptococcus pneumoniae [7]): inactive
Activity (Erythrocyte): Non-Toxic
IC50 [2]: 1100 nM

CCCCCCN(Cc1ccccc1)Cc1ccc(CNC(=O)c2csc3nc[nH]c(=O)c23)cc1
Activity (Enterococcus faecalis [3]): inactive
Activity [4]: inactive
Activity (Staphylococcus aureus [5]): inactive
Activity [6]: inactive
Activity (Streptococcus pneumoniae [7]): inactive
IC50 [2]: 2200 nM

Cl.NCCCCNCc1ccc(CNC(=O)c2csc3nc[nH]c(=O)c23)cc1
Activity (Enterococcus faecalis [3]): inactive
Activity [4]: inactive
Activity (Klebsiella pneumoniae): inactive
Activity (Streptococcus pneumoniae [8]): inactive
Activity (Enterococcus faecalis [9]): inactive
Activity (Staphylococcus aureus [5]): inactive
Activity [6]: inactive
Activity (Acinetobacter baumannii): inactive
Activity (Streptococcus pneumoniae [7]): inactive
Activity (Erythrocyte): Non-Toxic
IC50 [2]: 80 nM
Activity (Staphylococcus aureus [10]): inactive
Activity (Escherichia coli): inactive
Activity (Pseudomonas aeruginosa): inactive
Activity (Salmonella enteritidis): inactive

CCCCCCCCN(CC)Cc1ccc(CNC(=O)c2csc3nc[nH]c(=O)c23)cc1
Activity (Enterococcus faecalis [3]): inactive
Activity [4]: inactive
Activity (Staphylococcus aureus [5]): inactive
Activity [6]: inactive
Activity (Streptococcus pneumoniae [7]): inactive
IC50 [2]: 370 nM

O=C(NCc1ccc(CNCc2ccccc2)cc1)c1csc2nc[nH]c(=O)c12
Activity (Enterococcus faecalis [3]): inactive
Activity [4]: inactive
Activity (Staphylococcus aureus [5]): inactive
Activity [6]: inactive
Activity (Streptococcus pneumoniae [7]): inactive
Activity (Erythrocyte): Non-Toxic
IC50 [2]: 130 nM

O=C(NCc1ccc(CNC23CC4CC(CC(C4)C2)C3)cc1)c1csc2nc[nH]c(=O)c12
Activity (Enterococcus faecalis [3]): inactive
Activity [4]: inactive
Activity (Staphylococcus aureus [5]): inactive
Activity [6]: inactive
Activity (Streptococcus pneumoniae [7]): inactive
Activity (Erythrocyte): Non-Toxic
IC50 [2]: 720 nM

CCCCCCCCN(Cc1ccccc1)Cc1ccc(CNC(=O)c2csc3nc[nH]c(=O)c23)cc1
Activity (Enterococcus faecalis [3]): inactive
Activity [4]: inactive
Activity (Staphylococcus aureus [5]): inactive
Activity [6]: inactive
Activity (Streptococcus pneumoniae [7]): inactive
Activity (Erythrocyte): Non-Toxic
IC50 [2]: 12000 nM

CCN(Cc1ccc(CNC(=O)c2csc3nc[nH]c(=O)c23)cc1)C1CCCCC1
Activity (Enterococcus faecalis [3]): inactive
Activity [4]: inactive
Activity (Staphylococcus aureus [5]): inactive
Activity [6]: inactive
Activity (Streptococcus pneumoniae [7]): inactive
Activity (Erythrocyte): Non-Toxic
IC50 [2]: 490 nM

CCN(Cc1ccccc1)Cc1ccc(CNC(=O)c2csc3nc[nH]c(=O)c23)cc1
Activity (Enterococcus faecalis [3]): inactive
Activity [4]: inactive
Activity (Staphylococcus aureus [5]): inactive
Activity [6]: inactive
Activity (Streptococcus pneumoniae [7]): inactive
Activity (Erythrocyte): Non-Toxic
IC50 [2]: 2200 nM

CCCCNCc1ccc(CNC(=O)c2csc3nc[nH]c(=O)c23)cc1
Activity (Enterococcus faecalis [3]): inactive
Activity [4]: inactive
Activity (Staphylococcus aureus [5]): inactive
Activity [6]: inactive
Activity (Streptococcus pneumoniae [7]): inactive
Activity (Erythrocyte): Non-Toxic
IC50 [2]: 150 nM

O=C(NCc1ccc(CNC2CCCCC2)cc1)c1csc2nc[nH]c(=O)c12
Activity (Enterococcus faecalis [3]): inactive
Activity [4]: inactive
Activity (Staphylococcus aureus [5]): inactive
Activity [6]: inactive
Activity (Streptococcus pneumoniae [7]): inactive
Activity (Erythrocyte): Non-Toxic
IC50 [2]: 790 nM

O=C(NCc1ccc(CN2CCOCC2)cc1)c1csc2nc[nH]c(=O)c12
Activity (Enterococcus faecalis [3]): inactive
Activity [4]: inactive
Activity (Staphylococcus aureus [5]): inactive
Activity [6]: inactive
Activity (Streptococcus pneumoniae [7]): inactive
Activity (Erythrocyte): Non-Toxic
IC50 [2]: 3000 nM

Source: ChEMBL document CHEMBL4373727, “Thienopyrimidinone Derivatives That Inhibit Bacterial tRNA (Guanine37-N1)-Methyltransferase (TrmD) by Restructuring the Active Site with a Tyrosine-Flipping Mechanism” (J Med Chem, 2019)
